KCNQ1 act = potentiates or activates the human KCNQ1 potassium channel; CHO-K1 KCNQ1, thallium flux FluxOR fluorescence; hits give high values; B-score at 10 µM; 0.35% of 310,000 active; AID 2648;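 active = fluorescence ratio B-score, a plate-corrected score, at least three library SD, with initial intensity B-score within 5 SD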
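Test system: CHO-K1 cells stably expressing KCNQ1 / Medium: assay buffer / Also added: depolarizing K+/Tl+ stimulus, K2SO4 and Tl2SO4 each 12.5 mM in 5x stock / Incubation: 90 min dye loading and 20 min compound exposure, both at room temperature / Signal: thallium influx via FluxOR fluorescence, kinetic imaging / Evaluation: B score of baseline-normalized fluorescence ratio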
KCNK9 inh = human KCNK9 channel inhibition; Q9NPC2; HEK293 KCNK9, FluxOR thallium flux fluorescence; hits give low values; B-score at 10 µM; 1.2% of 310,000 active;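 active = ratio B-score over 3 SD below the library mean, with starting fluorescence within 5 SD of its mean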;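 note: negative B-score means less thallium flux so channel inhibition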
Kir21 block = blocks the mouse Kir2.1 inward-rectifier potassium channel; P35561; HEK293-Kir2.1, FluxOR thallium flux fluorescence; hits give low values; B-score at 10 µM; 0.85% of 310,000 active; AID 1672;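 active = fluorescence ratio B-score at or below minus 3 SD of library scores, with starting-brightness B-score within 2 SD, cut at about -4.2 in these data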;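 note: channel flux triggered by added potassium and thallium sulfate stimulus; B-score of peak minus minimum fluorescence over baseline after thallium stimulus; more negative B-score means stronger Kir2.1 block with less thallium influx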
Target sequence (P35561 whole entry, looked up): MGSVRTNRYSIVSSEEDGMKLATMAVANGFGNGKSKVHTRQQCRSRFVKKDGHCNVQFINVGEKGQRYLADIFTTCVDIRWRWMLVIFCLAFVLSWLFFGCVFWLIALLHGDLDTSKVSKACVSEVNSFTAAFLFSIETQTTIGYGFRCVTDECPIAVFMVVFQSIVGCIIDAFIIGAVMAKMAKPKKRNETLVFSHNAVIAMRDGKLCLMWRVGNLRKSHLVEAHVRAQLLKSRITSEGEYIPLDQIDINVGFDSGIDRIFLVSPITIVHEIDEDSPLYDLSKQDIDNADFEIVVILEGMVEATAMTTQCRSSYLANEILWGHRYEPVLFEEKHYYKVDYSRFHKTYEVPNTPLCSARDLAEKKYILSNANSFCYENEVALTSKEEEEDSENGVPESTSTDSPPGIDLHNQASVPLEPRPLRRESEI
hERG protect = compounds protecting human hERG from proarrhythmic drug block | Q12809 | CHO-hERG, FluxOR thallium flux, dofetilide IC70 present | activation (rescue from dofetilide block), less the hit threshold, % at 10 µM | 0.51% of 310,000 active | AID 1511;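 active = activation above the mean of controls blocked by dofetilide plus 5 SD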;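 note: thallium influx through hERG after potassium depolarization seen as dye fluorescence rise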
KCNK3 inh = human KCNK3 channel inhibition, primary screen; O14649; CHO-KCNK3 thallium flux, FluxOR fluorescence; hits give low values; B-score at 10 µM; 0.84% of 340,000 active; AID 602410;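 active = B-score under library mean minus 4 SD, starting fluorescence ratio at most library mean plus 5 SD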;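 note: more negative B-score means stronger inhibition of thallium flux through KCNK3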
KCNQ1 block = blocks the human KCNQ1 potassium channel; P51787; CHO-K1 KCNQ1, FluxOR thallium flux fluorescence; hits give high values; B-score at 10 µM; 1.3% of 310,000 active;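 active = compounds whose thallium flux B-score, printed positive for inhibition, exceeds three library SD while starting fluorescence stays within three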;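 note: channel opened by potassium depolarization with thallium stimulus after 20 min compound exposure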
KCNK9 inh conf = human KCNK9 inhibitor confirmation | shares compounds with KCNK9 inh | HEK293 KCNK9 cells, FluxOR thallium flux fluorescence | inhibition, % at 10 µM | 43% of 4,900 active;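 active = thallium signal inhibited by more than 5 SD of the compound-free buffer control wells, on both duplicate plates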;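 note: 0% = assay buffer control wells without compound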
Kir21 sel = tests whether KCNK9 modulators also affect mouse Kir2.1; inhibition, % at 10 µM; 4% of 4,900 active; shares compounds with KCNK9 inh; AID 492993; Kir2.1 cells, FluxOR thallium flux fluorescence;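 active = thallium signal drop more than 5 SD beyond the mean of the no-compound control wells, seen in both duplicate plates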;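 note: signal is fluorescence rise after thallium addition divided by baseline fluorescence; plate controls were assay buffer only for no effect and full block by chlorpromazine control for full effect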
HEK293 Tl ctr = second check of KCNK9 modulator effects in non-induced HEK293 cells | shares compounds with KCNK9 inh | FluxOR thallium flux | inhibition, % at 10 µM | 40% of 4,900 active | AID 492997;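 active = thallium signal drop beyond 5 SD of the untreated control mean, on both duplicate plates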;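 note: plate controls were buffer only IC0 wells for no effect and SID17386958 at its maximal inhibitory level for full effect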
KCNK3 inh conf = human KCNK3 channel inhibition, confirmation assay; shares compounds with KCNK3 inh; CHO-KCNK3 thallium flux, FluxOR fluorescence; 0% buffer, 100% carvedilol maximal block; ratio percent of control, % at 10 µM; 99% of 2,400 active;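 active = ratio percent of control, averaged over triplicates, above buffer control mean plus 5 SD, cut at about 64% in these data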;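 note: ratio is the fluorescence rise from min to max over baseline after thallium stimulus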
KCNK3 noninduced = activity in cells without induced KCNK3 expression; shares compounds with KCNK3 inh; non-induced KCNK3 parental cells, FluxOR thallium flux; hits give low values; thallium flux ratio (lower = more inhibition) at 10 µM; 40% of 2,400 active;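 active = thallium flux ratio, averaged over three wells, more than 5 SD below the buffer control mean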;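 note: host cells are CHO cells without KCNK3 induction; ratio is peak minus trough fluorescence over baseline then normalized to buffer controls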
Numbers without * were called inactive; i = inactive; · = not tested or not shown. A selection: hits, their analogues and other compounds. The true share with any hit is near 3.7%.

SMILES	KCNQ1 act	KCNK9 inh	Kir21 block	hERG protect	KCNK3 inh	KCNQ1 block	KCNK9 inh conf	Kir21 sel	HEK293 Tl ctr	KCNK3 inh conf	KCNK3 noninduced
Fc1ccc(C2CC(c3cccs3)=NN2c2ccccc2)cc1 (stereo not drawn)	i	-9.8*	0.35	-16	-8.9*	i	58%*	i	38%*	104*	0.15*
CCOc1cc(C(=S)N2CCOCC2)ccc1OC(=O)c1ccc(C)cc1	i	i	-0.45	-9	i	i	·	·	·	·	·
CC(C)=CCc1cc([C@@H]2CC(=O)c3ccc(O)c(CC=C(C)C)c3O2)ccc1O	i	-11*	0.63	-9	-16*	i	61%*	i	30%*	141*	0.12*
CN(N=Nc1cccc([N+](=O)[O-])c1)c1cccc([N+](=O)[O-])c1	i	-11*	-0.03	-11	i	i	i	i	34%*	90*	i
COc1cccc(C(=O)NCC(c2cccs2)N2CCc3ccccc32)c1 (stereo not drawn)	i	-17*	2.1	-7	-14*	i	56%*	i	37%*	135*	0.12*
COc1cccc(Oc2nc(N)ncc2[N+](=O)[O-])c1	i	i	1.1	-3	i	i	·	·	·	·	·
Cc1cccn2cc(-c3cccc(NC(=O)c4cccs4)c3)nc12	i	-10*	0.72	-25	-12*	i	40%*	i	i	121*	i
O=C(NCc1ccccn1)C(=O)NCC1OCCN1S(=O)(=O)c1ccc([N+](=O)[O-])cc1 (stereo not drawn)	i	i	0.39	-7	i	i	·	·	·	·	·
COc1ccc(C(=O)C2CCCN(C(=O)c3cccc(Cl)c3F)C2)cc1OC (stereo not drawn)	i	i	-0.86	-8	i	i	i	i	i	·	·
COc1ccc(/C=N/Nc2cc(C)nc3ccc(OC)cc23)c(OC)c1	i	-16*	-3.2	-24	-14*	14*	i	i	38%*	151*	0.11*
CC(C)C[C@@H](CNCC(=O)[C@H](CC(C)C)NC(=O)c1[nH]cnc1C(=O)N[C@H](CN)CC(C)C)NC(=O)c1nc[nH]c1C(=O)N[C@@H](CC(=O)O)C(=O)O	·	·	·	·	i	·	·	·	·	·	·
O=C(NCC(c1ccco1)N1CCCCC1)c1ccc(COc2ccc(Cl)cc2)cc1 (stereo not drawn)	·	·	·	·	i	·	·	·	·	·	·
N=c1c2c(-c3ccccc3)c(-c3ccccc3)n(Cc3ccco3)c2ncn1Cc1ccco1	i	-8.7*	-9.8*	-38	-14*	11*	54%*	46%*	31%*	110*	0.15*
C=CCN1C(=O)c2ccccc2NC1c1ccc(Br)s1 (stereo not drawn)	i	-9.2*	-3.8	-13	i	i	38%*	i	30%*	107*	i
C/C(=C/C=N/Nc1nc(N2CCCCC2)nc(N2CCCCC2)n1)c1ccccc1	i	-8.7*	1.1	-13	i	i	44%*	i	i	·	·
O=C(NCc1cccnc1)c1c(O)c2cccc3c2n(c1=O)CCC3	i	i	0.62	-11	i	i	·	·	·	·	·
Cn1c(C(=O)N2CCCC(C(=O)NCCCSC3CCCCC3)C2)cc2sccc21 (stereo not drawn)	i	i	0.32	-4	i	i	i	i	i	·	·
Cc1sc(NC(=O)c2ccco2)c(CN2CCN(c3ccc(F)cc3)CC2)c1C	i	-15*	-0.96	-11	-10*	i	i	i	29%*	110*	0.15*
CC(OC(=O)c1ccc(O)cc1)C(=O)Nc1cc(C(F)(F)F)ccc1Cl (stereo not drawn)	i	-11*	0.46	-21	-9.8*	6*	i	i	48%*	139*	0.12*
COCCCNC(=S)N1CCN(c2nc3ccccc3s2)CC1	i	i	-1.2	-19	i	i	·	·	·	·	·
O=C(/C=C/c1cccs1)NC(=S)Nc1ccc(S(=O)(=O)Nc2ccccc2C(F)(F)F)cc1	i	i	-0.03	-10	i	i	i	i	i	·	·
Cc1ccc(-c2nn(-c3ccccc3)cc2/C=N/n2c(-c3cccs3)n[nH]c2=S)cc1	i	i	0.2	-8	i	i	i	i	i	·	·
O=C(COC(=O)c1cccs1)c1ccc2ccccc2c1	i	-18*	-2.3	-15	-13*	i	56%*	i	30%*	101*	i
CCCCN(CCCC)S(=O)(=O)c1ccc(NC(=O)c2cccs2)cc1	i	-8.6*	0.2	-19	i	i	48%*	i	44%*	121*	0.15*
Cc1cccc(C(=O)Nc2cccc3c2CCCC3)c1	i	i	0.02	-2	i	i	·	·	·	·	·
SMILES	KCNQ1 act	KCNK9 inh	Kir21 block	hERG protect	KCNK3 inh	KCNQ1 block	KCNK9 inh conf	Kir21 sel	HEK293 Tl ctr	KCNK3 inh conf	KCNK3 noninduced
C[C@H](NC(=O)c1ccccc1Cl)C(=O)OC(C(=O)Nc1cc(C(F)(F)F)ccc1Cl)c1ccccc1 (stereo partly drawn)	i	-18*	0.44	-3	-11*	i	68%*	i	40%*	108*	i
CN(CCC1CCCCO1)C(=O)c1cc(COc2ccc(F)cc2F)on1 (stereo not drawn)	i	i	-0.39	-11	i	i	·	·	·	·	·
CCOC(=O)C1(Cc2ccccc2)CCN(Cc2cccn2-c2nccs2)CC1	i	i	-0.53	-7	i	i	i	i	i	·	·
Cc1cccc(C2NC(c3cccc(C)c3)C([N+](=O)[O-])C(C)(C)C2[N+](=O)[O-])c1 (stereo not drawn)	i	i	0.65	-1	i	i	i	i	i	·	·
CCOC(=O)c1ccc(NC(=O)COc2ccccc2CNCCc2ccccc2)cc1	i	-8.1*	-3.7	-25	-12*	11*	30%*	i	i	104*	i
Cc1ccc(CCNC(=O)CSCc2ccc(F)cc2)cc1	i	i	-3.1	-4	i	i	i	i	i	·	·
